Compound activity (PubChem BioAssay)
bIAP activator: bovine intestinal alkaline phosphatase activators, primary screen, biochemical, bovine IAP, CDP-star luminescence. alkaline phosphatase, intestinal [Bos taurus]. purified bovine IAP, 30 min; hits give high values; fold of DMSO-control signal, blank-subtracted. activation factor at 20 µM. actives 0.17% (n = 200,000). AID 1016, 2008;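 active = activation factor of 2 or more at 20 µM, a signal rise over negative controls twice the positive control's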
mIAP block: inhibitors of mouse IAP, primary screen, biochemical, luminescence, uHTS; intestinal alkaline phosphatase [Mus musculus]; actives 0.2% (n = 330,000); purified mouse IAP, CDP-Star luminescence, 30 min; inhibition, % at 10 µM;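 active = inhibition of at least 40% at 10 µM in the primary screen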;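 note: plate controls were DMSO with enzyme for no effect and no enzyme wells for full effect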
hIAP block: human IAP inhibitors, primary screen, biochemical, luminescence, uHTS; purified IAP, CDP-Star luminescence, 30 min; actives 0.12% (n = 330,000); Intestinal-type alkaline phosphatase (Homo sapiens), P09923; inhibition, % at 10 µM;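 active = inhibition reaching a set limit with compound at 10 µM in the primary screen, cut at about 35% in these data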;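 note: plate controls were DMSO wells with enzyme for no effect and no-enzyme buffer wells for full effect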
Target sequence (P09923 whole entry, looked up): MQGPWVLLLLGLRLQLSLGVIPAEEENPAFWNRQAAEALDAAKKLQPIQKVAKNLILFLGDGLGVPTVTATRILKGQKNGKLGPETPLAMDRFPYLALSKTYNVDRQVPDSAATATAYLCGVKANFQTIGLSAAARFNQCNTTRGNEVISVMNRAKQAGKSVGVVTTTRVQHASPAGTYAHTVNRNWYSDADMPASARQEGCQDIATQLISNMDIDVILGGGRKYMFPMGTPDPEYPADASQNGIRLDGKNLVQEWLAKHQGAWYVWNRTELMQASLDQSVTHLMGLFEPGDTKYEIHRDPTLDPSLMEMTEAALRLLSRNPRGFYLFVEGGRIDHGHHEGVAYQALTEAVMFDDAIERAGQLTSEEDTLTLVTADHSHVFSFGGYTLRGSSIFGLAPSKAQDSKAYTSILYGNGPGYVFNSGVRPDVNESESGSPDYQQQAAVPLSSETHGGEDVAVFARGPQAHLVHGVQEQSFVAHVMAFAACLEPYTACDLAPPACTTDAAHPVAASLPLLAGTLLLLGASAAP
bIAP inhibitor: bovine intestinal alkaline phosphatase inhibitors, primary screen, selectivity assay for TNAP inhibitor project, biochemical, bovine IAP, CDP-star luminescence. 190,000 tested, under 10 active. alkaline phosphatase, intestinal [Bos taurus]. purified bovine IAP, 30 min. inhibition, % at 20 µM;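 active = over 50% inhibition of intestinal alkaline phosphatase at 20 µM in the single-dose screen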
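Assay system: bovine IAP enzyme; medium: DEA buffer 100 mM, pH 9.8, with MgCl2 1.0 mM, ZnCl2 0.02 mM; doses: 20 µM single dose; incubation: enzyme reaction for 30 min at room temperature; detection: CDP-star luminescence signal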
hIAP act: human IAP activators, primary screen, biochemical, luminescence, uHTS | Intestinal-type alkaline phosphatase (Homo sapiens), P09923 | purified human IAP, CDP-Star luminescence, 30 min; hits give high values; 1 = vehicle-only enzyme, 0 = enzyme-free background | activation factor at 10 µM | actives 0.16% (n = 330,000);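 active = activation factor of the enzyme at least 2-fold when tested at 20 µM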
mIAP act: activators of mouse IAP, primary screen, biochemical, luminescence, uHTS; intestinal alkaline phosphatase [Mus musculus]; muIAP, CDP-Star luminescence, 30 min; hits give high values; 1 = vehicle-only enzyme signal, 0 = enzyme-free wells; activation factor at 10 µM; actives 0.24% (n = 330,000); AID 2805, 2010;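 active = activation factor of at least 2 at 20 µM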
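System: Mouse IAP enzyme | Also added: CDP-Star substrate | Dosing: Compounds dispensed in DMSO | Schedule: 30 min enzyme-substrate-compound incubation at room temperature | Technique: Chemiluminescence readout | Control set: DMSO-only wells and no-enzyme negative control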
The depositor's hits bear a star; i = inactive; / = no result shown. This is a sample that favours compounds with a hit; in the whole collection about 0.72% have one here.

SMILES	bIAP activator	mIAP block	hIAP block	bIAP inhibitor	hIAP act	mIAP act
COc1ccc(O)c(/C=C(\C#N)C(=O)Nc2ccccn2)c1	/	7	21	/	0.79	0.93
O=C(/C=C/c1ccco1)NC(=S)Nc1cccc([N+](=O)[O-])c1	1	60*	-6	-3	1.1	0.41
C#CCOCCOCCOCCNc1nc(N2CCOCC2)nc(N2CCN(C(=O)CCCCCCCCCCNC(=O)[C@@H]([C@H](C)CC)n3cc(CCCCCN)nn3)CC2)n1	/	-69	-8	/	1.1	1.7
CCOC(=O)C1(CC2CCCCO2)CCN(C(=O)Nc2cccc(SC)c2)CC1 (stereo unspecified)	1.2	-141	-45	-18	1.4	2.4*
CC(Sc1nnc(COc2ccc(Cl)cc2)o1)C(=O)Nc1ccc(N2CCOCC2)cc1 (stereo unspecified)	/	6	-16	/	1.2	0.94
CCc1ccc(N2CSC3=C(C#N)C(c4cccs4)CC(=O)N3C2)cc1 (stereo unspecified)	0.7	31	-1	25	1	0.69
O=C(Nc1cccc(C(F)(F)F)c1)C1CCN(S(=O)(=O)c2cccnc2)CC1	/	-3	6	/	0.94	1
COc1ccc(NC(=O)CSc2nnnn2C)cc1S(=O)(=O)N1CCCCC1	/	-7	5	/	0.95	1.1
COc1cccc(NC(=O)NCCCSC2CCCCC2)c1	0.8	-126	12	16	0.89	2.3*
O=C1c2ccccc2C(=O)c2c(O)c(O)cc(O)c21	/	22	19	/	0.81	0.79
O=C(Oc1cc(=O)oc2ccccc12)c1cccnc1Cl	2.4*	11	15	-143	0.85	0.89
Fc1cccc(NC(=S)NCc2ccc(Cl)cc2)c1	0.9	-150	-13	5	1.1	2.5*
O=C1SC(SCc2ccccc2)=N/C1=C\c1ccco1	0.8	25	8	21	0.92	0.75
Cc1ccc(CN2CCC(CNC(=O)Nc3ccccc3F)CC2)cc1	/	-32	-8	/	1.1	1.3
N#Cc1c(NCCN)nc(NCc2ccccc2)c2c1CCN(Cc1ccccc1)C2	3*	/	/	-195	/	/
Cc1cc(/C=C(\C#N)C(=O)N2CCOCC2)c(C)n1C1CCCC1	/	2	-8	/	1.1	0.98
COc1ccc(/C=N/Nc2cc(=O)n(C)c(=O)n2C)cc1OC	2*	-2	-18	-96	1.2	1
O=C(Nc1ccccc1)Nc1cccc(C(F)(F)F)c1	1	-187	-15	1	1.2	2.9*
CCC(CC)NC(=O)c1ccc2nc[nH]c2c1	0.9	13	-15	11	1.1	0.87
C[C@H]1CN([C@@H](C)CO)C(=O)c2cc(NC(=O)NC3CCCCC3)ccc2O[C@H]1CN(C)C(=O)Nc1ccc(C(F)(F)F)cc1	/	-102	2	/	0.98	2*
Cc1ccc(NC(=O)Nc2ccc(F)c(Cl)c2)cc1	0.7	-188	-14	31	1.1	2.9*
COC1CCN(Cc2c(C(=O)N3CCN(C4CCCCC4)CC3)nc3ccccn23)CC1	/	-5	-14	/	1.1	1
Cc1noc(-c2ccccc2)c1NC(=O)Nc1ccc(Cl)cc1	/	-206	-10	/	1.1	3.1*
COc1ccc(S(=O)(=O)/N=C2/NC(=O)/C(=C/c3ccco3)S2)cc1	1.1	57*	-8	-5	1.1	0.43
O=C(Nc1cccc(C(F)(F)F)c1)NC1CCN(S(=O)(=O)c2ccc(F)cc2)CC1	0.9	-134	7	12	0.93	2.3*
O=C(O)c1ccccc1C(=O)Nc1ccc(Br)c(C(F)(F)F)c1	/	-9	4	/	0.96	1.1
CC1CCCN(C(=O)C2(NC(=O)Nc3cccc(F)c3)CCCCC2)C1 (stereo unspecified)	1.6	-213	-62	-61	1.6	3.1*
